ChEMBL document CHEMBL1152176, “Pyrazoline-based mycobactin analogues as MAO-inhibitors” (Bioorg Med Chem Lett, 2008)

Legend:
[1] = molecular target: T1, Amine oxidase [flavin-containing] A (Rattus norvegicus, UniProt P21396); assay: Inhibition of MAOA in rat liver homogenates preincubated for 60 mins; type: tissue-based
T1 sequence (P21396 whole entry): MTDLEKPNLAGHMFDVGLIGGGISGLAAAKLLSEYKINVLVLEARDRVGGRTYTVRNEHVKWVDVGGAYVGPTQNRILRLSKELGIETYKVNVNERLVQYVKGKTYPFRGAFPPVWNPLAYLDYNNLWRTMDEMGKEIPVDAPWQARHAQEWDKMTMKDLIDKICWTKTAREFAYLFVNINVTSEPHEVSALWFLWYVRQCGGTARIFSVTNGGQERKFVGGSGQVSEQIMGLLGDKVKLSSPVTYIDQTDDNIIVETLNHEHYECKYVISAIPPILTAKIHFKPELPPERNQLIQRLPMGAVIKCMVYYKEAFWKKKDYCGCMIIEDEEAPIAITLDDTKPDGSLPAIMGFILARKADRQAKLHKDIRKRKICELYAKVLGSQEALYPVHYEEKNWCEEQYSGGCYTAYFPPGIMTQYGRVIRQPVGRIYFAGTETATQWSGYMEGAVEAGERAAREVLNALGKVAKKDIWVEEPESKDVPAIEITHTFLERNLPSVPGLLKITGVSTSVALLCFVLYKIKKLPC
How it was run: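 Rat liver MAO assayed by Holt's spectrophotometric method. The chromogenic mix was vanillinic acid, 4-aminoantipyrine and peroxidase type II in potassium phosphate pH 7.6, preincubated with p-tyramine. Inhibitors were preincubated with enzyme at 37 °C for 60 min. A498 was read at 37 °C for 60 min. IC50 came from residual activity versus [I]; mean of three independent experiments.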

[2] = Inhibition of rat liver monoamine oxidase by Lineweaver-Burke plot
[3] = molecular target: T2, Amine oxidase [flavin-containing] B (Rattus norvegicus, UniProt P19643); assay: Inhibition of MAOB in rat liver homogenates preincubated for 60 mins; type: tissue-based
T2 sequence (P19643 whole entry): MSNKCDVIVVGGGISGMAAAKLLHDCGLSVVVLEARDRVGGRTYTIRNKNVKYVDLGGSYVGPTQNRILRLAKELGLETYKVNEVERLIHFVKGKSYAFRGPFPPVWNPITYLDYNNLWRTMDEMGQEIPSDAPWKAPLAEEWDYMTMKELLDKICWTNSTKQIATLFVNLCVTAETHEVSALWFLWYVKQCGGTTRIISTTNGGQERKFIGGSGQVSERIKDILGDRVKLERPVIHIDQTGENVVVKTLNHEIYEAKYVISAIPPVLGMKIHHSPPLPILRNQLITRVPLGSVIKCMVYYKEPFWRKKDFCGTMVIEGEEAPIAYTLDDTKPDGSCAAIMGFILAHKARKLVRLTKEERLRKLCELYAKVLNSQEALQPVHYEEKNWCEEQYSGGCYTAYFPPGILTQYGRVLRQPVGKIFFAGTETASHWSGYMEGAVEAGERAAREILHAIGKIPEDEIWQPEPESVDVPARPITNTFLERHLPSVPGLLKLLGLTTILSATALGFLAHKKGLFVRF

SMILES | IC50 [1] | Ki [2] | IC50 [3]
Oc1ccccc1C1=NN(C(=S)Nc2ccccc2)C(c2ccccc2Cl)C1 (configuration not stated) | 20 µM | 18.6 µM | 455 µM
Oc1ccccc1C1CC(c2ccccc2)=NN1C(=S)Nc1ccccc1 (configuration not stated) | 451 µM | 34.7 µM | 35.5 µM
Oc1ccccc1C1=NN(C(=S)Nc2ccccc2)C(c2ccccc2)C1 (configuration not stated) | 49.2 µM | 40.2 µM | 439 µM
Oc1ccccc1C1=NN(C(=S)Nc2ccccc2)C(c2cccs2)C1 (configuration not stated) | 5.56 µM |  | 
Oc1ccc(C2=NN(C(=S)Nc3ccccc3)C(c3ccc(O)cc3)C2)cc1 (configuration not stated) | 32.1 µM | 30.6 µM | 486 µM
COc1ccc(NC(=S)N2N=C(c3ccccc3O)CC2c2ccc(O)cc2)cc1 (configuration not stated) | 401 µM | 39.2 µM | 41.1 µM
Cc1ccc(NC(=S)N2N=C(c3ccccc3O)CC2c2ccc(O)cc2)cc1 (configuration not stated) | 475 µM | 42.9 µM | 46.1 µM
COc1ccc(NC(=S)N2N=C(c3ccccc3O)CC2c2ccc(O)c(OC)c2)cc1 (configuration not stated) | 48.9 µM | 60.5 µM | 477 µM
COc1cc(C2CC(c3ccccc3O)=NN2C(=S)Nc2ccccc2OC)ccc1O (configuration not stated) | 170 µM |  | 201 µM
COc1ccccc1NC(=S)N1N=C(c2ccc(O)cc2O)CC1c1ccc(O)cc1 (configuration not stated) | 148 µM |  | 171 µM
COc1cc(C2CC(c3ccccc3O)=NN2C(=S)Nc2ccc(C)cc2)ccc1O (configuration not stated) | 50.6 µM | 75.1 µM | 481 µM
COc1cc(C2CC(c3ccc(O)cc3O)=NN2C(=S)Nc2ccccc2OC)ccc1O (configuration not stated) | 180 µM |  | 170 µM
COc1ccc(NC(=S)N2N=C(c3ccccc3O)CC2c2ccccc2O)cc1 (configuration not stated) | 470 µM | 36.2 µM | 40.8 µM
COc1ccc(NC(=S)N2N=C(c3ccc(O)cc3O)CC2c2ccc(O)c(OC)c2)cc1 (configuration not stated) | 53.4 µM | 71.1 µM | 475 µM
COc1ccc(NC(=S)N2N=C(c3ccc(O)cc3O)CC2c2ccc(O)cc2)cc1 (configuration not stated) | 69.6 µM | 85.5 µM | 456 µM
COc1ccccc1NC(=S)N1N=C(c2ccccc2O)CC1c1ccc(O)cc1 (configuration not stated) | 151 µM |  | 144 µM
Cc1ccccc1NC(=S)N1N=C(c2ccccc2O)CC1c1ccc(O)cc1 (configuration not stated) | 189 µM |  | 180 µM
Cc1ccccc1NC(=S)N1N=C(c2ccccc2O)CC1c1ccccc1O (configuration not stated) | 170 µM |  | 180 µM

SMILES | IC50 [1] | Ki [2] | IC50 [3]
NC(=S)N1N=C(c2ccccc2O)CC1c1ccc(O)cc1 (configuration not stated) | 466 µM | 15.2 µM | 19.5 µM
Oc1ccccc1C1=NN(C(=S)Nc2ccccc2)C(c2ccccc2O)C1 (configuration not stated) | 58.1 µM | 48.5 µM | 420 µM
Oc1ccc(C2CC(c3ccccc3O)=NN2C(=S)Nc2ccccc2)cc1 (configuration not stated) | 67.2 µM | 50.5 µM | 400 µM
COc1ccccc1C1CC(c2ccccc2O)=NN1C(=S)Nc1ccccc1 (configuration not stated) | 74.2 µM | 63.6 µM | 419 µM
Oc1ccccc1C1=NN(C(=S)Nc2ccccc2)C(c2ccc(Cl)cc2)C1 (configuration not stated) | 23.2 µM | 20.1 µM | 400 µM
COc1ccccc1NC(=S)N1N=C(c2ccccc2O)CC1c1ccccc1O (configuration not stated) | 144 µM |  | 171 µM
Cc1ccc(NC(=S)N2N=C(c3ccccc3O)CC2c2ccccc2O)cc1 (configuration not stated) | 400 µM | 35 µM | 37.7 µM
COc1cc(C2CC(c3ccccc3O)=NN2C(=S)Nc2ccccc2)ccc1O (configuration not stated) | 40.1 µM | 62.7 µM | 451 µM
COc1cc(C2CC(c3ccc(O)cc3O)=NN2C(=S)Nc2ccccc2)ccc1O (configuration not stated) | 65.6 µM | 79.2 µM | 490 µM
Oc1ccc(C2CC(c3ccccc3)=NN2C(=S)Nc2ccccc2)cc1 (configuration not stated) | 476 µM | 40.6 µM | 48.6 µM
Oc1ccc(C2CC(c3ccc(O)cc3O)=NN2C(=S)Nc2ccccc2)cc1 (configuration not stated) | 58.6 µM | 80 µM | 470 µM
COc1ccc(C2CC(c3ccccc3O)=NN2C(=S)Nc2ccccc2)cc1 (configuration not stated) | 2.84 µM | 2.5 µM | 415 µM
Oc1ccccc1C1=NN(C(=S)Nc2ccccc2)C(c2ccco2)C1 (configuration not stated) | 33.4 µM | 27.5 µM | 440 µM
COc1cc(C2CC(c3ccccc3O)=NN2C(=S)Nc2ccccc2C)ccc1O (configuration not stated) | 201 µM |  | 198 µM
C#CCN(C)CCCOc1ccc(Cl)cc1Cl [CLORGILINE] |  | 1.99 µM | 
O=C(NCCN1CCOCC1)c1ccc(Cl)cc1 [MOCLOBEMIDE] |  | 2.25 µM | 480 µM
C#CCN(C)Cc1ccccc1 [PARGYLINE] |  | 3.25 µM | 3.85 µM
C#CCN(C)[C@H](C)Cc1ccccc1 [SELEGILINE] |  | 1.9 µM | 
